# From ChEMBL document CHEMBL1156978, “Improving binding specificity of pharmacological chaperones that target mutant superoxide dismutase-1 linked to familial amyotrophic lateral sclerosis using computational methods” (J Med Chem, 2010)
# The source made the active and inactive calls. No cut-off for these calls is given here.
# Experiments:
# [1] = organism: Homo sapiens; assay: Inhibition of human GST-SOD1 A4V mutant aggregation expressed in Escherichia coli Rosetta assessed as dimeric enzyme level at 75 uM by […]
# [2] = organism: Homo sapiens; assay: Inhibition of human GST-SOD1 A4V and N53A mutant aggregation expressed in Escherichia coli Rosetta assessed as dimeric enzyme level at 75 uM by […]
# Procedure, shortened: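 Metal-free SOD-1 mutant prepared by dialysis against acetate pH 3.8/10mM EDTA, then pH 5.5/100mM NaCl; chelex-treated buffers, plastic tubes. Dimer purified on Superdex 75. Apoprotein 25μM preincubated with compound 75μM, 37°C, 15 min; aggregation started with 5mM EDTA at 37°C. Aliquots analysed by Superdex 200 gel filtration in TBS pH 7.4 (220/276 nm); dimer estimated from peak area.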
# [3] = molecular target: Superoxide dismutase [Cu-Zn] (Homo sapiens) (UniProt P00441); assay: Binding affinity to human GST-SOD1 expressed in Escherichia coli Rosetta at 100 uM in presence of human plasma by reverse phase HPLC analysis; assay type: cell-free
# Procedure, shortened: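 GST-SOD-1 fusion (final 75μM) added to 1 ml human blood plasma with compound at 100μM; shaken 60 rpm, 4°C, 24 h. Complex captured on glutathione-sepharose (4°C, 1 h), compound released with 5% TFA and quantified by C18 reverse-phase HPLC (40-100% acetonitrile/0.2% TFA gradient, 20 min). Buffer-only control taken as theoretical maximum for relative binding; GST tag alone as control.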
# [4] = organism: Homo sapiens; assay: Inhibition of human GST-SOD1 A4V mutant aggregation expressed in Escherichia coli Rosetta assessed as dimeric enzyme level at 20 uM […]
# Procedure, shortened: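 Metal-free SOD-1 A4V apoprotein (25μM) preincubated with increasing compound concentrations, 37°C, 15 min, then 5mM EDTA added and aggregation run 4 hrs at 37°C. Dimer measured by size exclusion chromatography peak area; percentage inhibition calculated against untreated A4V.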
# Superoxide dismutase [Cu-Zn] (Homo sapiens), sequence (P00441 whole entry, the tested form may be a part): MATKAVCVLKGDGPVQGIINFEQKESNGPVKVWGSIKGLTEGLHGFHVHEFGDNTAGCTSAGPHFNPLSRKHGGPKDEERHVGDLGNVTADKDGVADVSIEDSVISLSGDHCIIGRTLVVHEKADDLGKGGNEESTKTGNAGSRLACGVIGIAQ
SMILES,Activity [1],Activity [2],Activity [3],Activity [4]
O=c1[nH]nc(SCc2ccccc2)c(=O)[nH]1,Active,inactive,inactive,Active
O=c1cc(Nc2ccc3ccccc3c2)[nH]c(=O)[nH]1,Active,,inactive,
O=c1[nH]nc(SCc2ccccc2Cl)c(=O)[nH]1,Active,,inactive,
O=c1[nH]cc(CSc2n[nH]c(=O)[nH]c2=O)c(=O)[nH]1,,inactive,,Active
O=c1cc(Nc2ccc(Cl)cc2F)[nH]c(=O)[nH]1,,,inactive,
O=c1[nH]nc(SCc2c(F)cccc2Cl)c(=O)[nH]1,Active,,inactive,
